High-throughput results from PubChem.
PP1 counter: counter-screen for PP5 inhibitors: inhibitors of human PP1-alpha; inhibition, % at 6.7 µM; 320,000 tested, 0.9% active; purified PP1alpha, OMFP fluorescence;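 active means inhibition above the mean inhibition of all tested compounds plus 3 SD, computed separately for each screening campaign, cut at about 15% in these data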
Target sequence (P62136 whole entry, looked up): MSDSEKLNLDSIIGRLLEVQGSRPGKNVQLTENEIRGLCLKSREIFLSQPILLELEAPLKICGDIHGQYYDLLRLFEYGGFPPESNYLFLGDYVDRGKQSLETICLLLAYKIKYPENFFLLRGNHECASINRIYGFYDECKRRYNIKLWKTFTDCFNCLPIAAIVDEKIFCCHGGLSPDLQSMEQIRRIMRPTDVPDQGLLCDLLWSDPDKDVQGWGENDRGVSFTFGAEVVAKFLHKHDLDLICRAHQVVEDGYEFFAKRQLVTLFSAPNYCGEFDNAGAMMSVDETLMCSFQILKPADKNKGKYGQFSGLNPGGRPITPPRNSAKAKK
NR2E3 ag-1: agonists of human NR2E3 nuclear receptor; 360,000 tested, 0.35% active; AID 602229; CHO-S Gal4-NCOR/VP16-NR2E3 two-hybrid, luciferase; inhibition of corepressor binding, % at 3.98 µM; Q9Y5X4;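 active means inhibition above the mean of all tested compounds plus 3 SD, cut at about 70% in these data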;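 further: 0% = DMSO with NR2E3 transfected cells and 100% = cells lacking NR2E3 construct; higher means lower luciferase signal from less NR2E3 corepressor binding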
PP5 inh: inhibitors of human protein phosphatase 5 (PP5); P53041; purified PP5c, OMFP substrate fluorescence; inhibition, % at 6.7 µM; 320,000 tested, 0.18% active;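 active means inhibition above the campaign's mean inhibition across all tested compounds plus 3 SD, cut at about 9.5% in these data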;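 further: 0% = DMSO only and 100% = 100 µM cantharidin control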
NR2E3 ag-2: agonists of human nuclear receptor NR2E3 | Q9Y5X4 | GST-NR2E3/biotin-RetCOR TR-FRET, 1536-well | inhibition of corepressor binding, % at 4.78 µM | 320,000 tested, 0.12% active;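 active means percent inhibition above the cutoff of mean plus 3 SD of all tested compounds, set per screening campaign, cut at about 20% in these data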;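 further: 0% = DMSO wells and 100% = biotin wells as full block of FRET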
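System: GST-tagged NR2E3 plus biotinylated RetCOR corepressor; Amount: 1.35 nM GST-tagged NR2E3 final; Dosing: single nominal compound dose of 4.8 µM; Schedule: 5 h incubation at 4 °C; Technique: TR-FRET with europium anti-GST and streptavidin-D2, 340 nm excitation; Controls: biotin wells as high control, 0.6% DMSO wells as low control.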
NR2E3 ag conf: confirmation of human NR2E3 agonists; inhibition, % at 3.98 µM; 2,300 tested, 51% active; CHO-S mammalian two-hybrid NR2E3-NCOR, luciferase luminescence; AID 624378; shares compounds with NR2E3 ag-1;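 active means average inhibition above a cutoff equal to the mean inhibition of all tested compounds plus one SD, cut at about 70% in these data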;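 further: 0% = DMSO in NR2E3 cells and 100% = DMSO in cells lacking NR2E3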
GAL4-VP16 luc: counter-screen for NR2E3 agonists: GAL4-VP16 reporter inhibitors. shares compounds with NR2E3 ag-1. 2,300 tested, 29% active. CHO-S GAL4-VP16 luciferase reporter, luminescence. inhibition, % at 3.98 µM;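 active means mean inhibition above a cutoff equal to the average over all tested compounds plus one standard deviation, cut at about 70% in these data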;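 further: luciferase from a UAS reporter driven by GAL4-VP16 transactivation; 0% = DMSO with VP16-transfected cells and 100% = DMSO with cells lacking VP16; higher means less reporter light so more repression of VP16 activity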
An asterisk follows results filed as active; · = no result given. In the library only some 1.3% were active in any assay of this set; here they are far more common.

SMILES	PP1 counter	NR2E3 ag-1	PP5 inh	NR2E3 ag-2	NR2E3 ag conf	GAL4-VP16 luc
COCC1CCCN(C(=O)c2cc(COc3ccc4ncccc4c3)on2)C1 (centres undefined)	1	105*	0	2	94*	87*
COc1cc(C2C(C(=O)c3ccc(C)o3)=C(O)C(=O)N2c2cc(C)on2)ccc1O (centres undefined)	0	-11	0	1	·	·
Clc1ccc(-c2nnc(CSc3nnc(-c4cccs4)n3Cc3ccccc3)o2)cc1	-2	74*	-2	0	88*	74*
c1ccc(CNc2ncnc3sccc23)cc1	7	91*	-1	-3	80*	53
CNC1(c2nnnn2-c2ccccc2C)CCOC(C)(C)C1 (centres undefined)	0	-6	-1	0	·	·
Cn1c(=O)c(C(=O)COC(=O)c2cc(C3CC3)nc3ccccc23)c(N)n(Cc2ccccc2)c1=O	14	·	5	2	·	·
O=C(CCCOc1ccccc1)Nc1cccc(S(=O)(=O)N2CCCCC2)c1	3	-18	2	0	·	·
O=C(Cc1cccc2ccccc12)NCC(=O)N1CCN(Cc2cccc(C(F)(F)F)c2)CC1	0	59	1	3	50	42
COc1ccc(Cl)cc1NC(=O)CSc1nc2sccc2c(=O)[nH]1	2	10	0	2	·	·
O=C(C(=Cc1ccccc1)CN1CCCCC1)c1ccccc1	·	93*	·	·	101*	47
CN(C)CCCNCC(=O)NN(c1ccccc1)c1ccccc1	-4	·	0	-2	·	·
Cc1ccc(/C=C2\SC(=S)N(CCCC(=O)NNC(=O)c3ccccc3O)C2=O)cc1	-1	69	0	0	67	73*
COc1ccc(NS(=O)(=O)c2ccc3oc4ccccc4c3c2)cn1	1	88*	3	5	76*	63
OC(CNCC(c1ccc(Cl)cc1Cl)c1c[nH]c2ccccc12)c1ccccc1 (centres undefined)	5	-12	4	-4	·	·
CC(=O)NC(C)(c1ccccc1)c1nc(-c2cccc(C#N)c2)cs1 (centres undefined)	·	-2	·	·	·	·
CCCCCOc1ccc(/C(C)=N/NC2=NCCN2)cc1	1	-3	1	5	·	·
Cc1ccc(C2(c3ccc(C)cc3)CC2C(=O)Nc2ccc([N+](=O)[O-])cc2O)cc1 (centres undefined)	11	100*	2	0	99*	90*
COc1ccc(NS(=O)(=O)c2cccc(C(=O)N3CCCCCC3)c2)cc1	-5	-1	-1	-2	·	·
COCc1cc(=O)n2[nH]c(C)c(-c3ccc(Cl)cc3)c2n1	·	51	·	·	42	35
COc1ccc(/C=C2\SC(=S)N(CCC(=O)Nc3ccccc3C(=O)O)C2=O)cc1	-3	-23	1	2	·	·
O=C(NC(=C(Cl)Cl)S(=O)(=O)c1ccc(Cl)cc1)c1ccccc1	0	64	0	-1	33	20
COc1ccc(NC(C)=O)cc1S(=O)(=O)Nc1ccccc1C(=O)NCCc1ccccc1	0	-76	-1	0	·	·
CC[n+]1c(/C=C2\Sc3ccccc3N2C)ccc2cccc(C)c21	·	86*	·	·	100*	81*
c1ccc(CN2CCN(c3ncnc4c3[nH]c3ccccc34)CC2)cc1	3	70	6	2	·	·
COCCCNC(=S)N1CCN(c2nc(-c3ccc(Cl)cc3)cs2)CC1	·	65	·	·	73*	53
SMILES	PP1 counter	NR2E3 ag-1	PP5 inh	NR2E3 ag-2	NR2E3 ag conf	GAL4-VP16 luc
COC(=O)CCC(=O)OC1(C)C(=O)C=C2C=C(c3ccsc3)OC=C2C1=O (centres undefined)	2	-4	1	3	·	·
CSc1ccc(-c2nc(CSCC(=O)NC3CC3)c(C)o2)cc1	-2	100*	2	4	85*	84*
O=C(Nc1ccc(OC(F)(F)F)cc1)C1CCCN(S(=O)(=O)c2cccnc2)C1 (centres undefined)	-4	49	0	1	-19	-12
CC[C@]12C(=O)N(C)C[C@H]([C@@H]3C(=O)N(C)C(=O)[C@@H]31)N2C(=O)c1ccc(Cl)c(Cl)c1	·	-9	·	·	·	·
COc1ccccc1/C=C/CN1CCCC(CCC(=O)NCc2ccccc2F)C1 (centres undefined)	-3	-24	2	-1	·	·
COc1ccc(C2C(C(=O)c3cccs3)=C(O)C(=O)N2c2cccc(C)n2)cc1 (centres undefined)	12	-19	2	3	·	·
O=C(COc1ccc2ccccc2c1)NNC(=O)Nc1ccccc1F	2	-15	5	3	·	·
Cc1ccc(NC(=O)C(c2ccccc2)N2CCN(C(=O)c3ccco3)CC2)cc1Cl (centres undefined)	3	18	5	4	·	·
N#Cc1c(NCc2ccccc2)ccnc1NCc1cccnc1	-3	66	-1	1	57	56
C=C[C@]1(C)C=C2C(=O)[C@@]3(O)OC(=O)[C@@]4(CCCC(C)(C)[C@H]34)[C@@]2(O)CC1	·	92*	·	·	91*	63
Cc1oc(C(C)(C)C)cc1C(=O)NCc1ccc2c(c1)OCO2	-5	-13	0	2	·	·
CC(C)CC(N)c1csc(Nc2cnccn2)n1 (centres undefined)	·	-29	·	·	·	·
Cc1csc2ncnc(N3CCN(C(=S)Nc4ccc(F)cc4F)CC3)c12	-3	61	0	1	93*	82*
CCC(C(=O)NCCCN1CCN(C)CC1)n1nc(C)n2c(cc3occc32)c1=O (centres undefined)	-4	4	2	3	·	·
CCCCC(=O)N/N=C/c1ccc(Sc2cccc3cccnc23)o1	2	86*	1	-1	-33	-18
COc1ccccc1CNC(=O)c1cccc(S(=O)(=O)N2CCN(c3ccc(F)cc3)CC2)c1	0	-5	4	2	·	·
Cc1nn(C)c(C)c1CN(C)S(=O)(=O)c1ccc(F)cc1	-4	11	1	5	·	·
O=C(Nc1ccc(S(=O)(=O)N2CCN(Cc3ccccc3)CC2)cc1)c1cnccn1	-3	61	1	3	86*	71*
Cc1cc([N+](=O)[O-])ccc1NC(=O)CN1C2CCC1CC(NC(=O)NC13CC4CC(CC(C4)C1)C3)C2 (centres undefined)	0	4	0	0	·	·
CN(Cc1ccc(OC(F)F)cc1)C(=O)c1cccc(S(=O)(=O)N2CCN(Cc3ccccc3)CC2)c1	·	91*	·	·	92*	76*
Cc1ccc(-n2c(C)cc(C(=O)COC(=O)c3ccc[nH]c3=O)c2C)cc1	12	-169	0	-1	·	·
CC(Sc1nc2ccccc2c(=O)n1C)C(=O)N(C)C1CCCCC1 (centres undefined)	-5	95*	0	1	92*	76*
COc1cccc(/C=C2\SC(=S)N(CCCC(=O)Nc3ccc(C(=O)O)cc3)C2=O)c1	8	19	1	0	·	·
